# CHRM5 PAM: CHRM5 positive allosteric modulation | P08912 | activation, % at 3 µM | 360,000 tested, 0.3% active | AID 624038 | CHO-K1 hM5, Fluo-8 calcium, ACh EC20 PAM; 0% = ACh EC20, 100% = ACh EC100;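 active = activation above the run cutoff, the mean activation of all test compounds plus 3 SD, cut at about 18% in these data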
# Target sequence (P08912 whole entry, looked up): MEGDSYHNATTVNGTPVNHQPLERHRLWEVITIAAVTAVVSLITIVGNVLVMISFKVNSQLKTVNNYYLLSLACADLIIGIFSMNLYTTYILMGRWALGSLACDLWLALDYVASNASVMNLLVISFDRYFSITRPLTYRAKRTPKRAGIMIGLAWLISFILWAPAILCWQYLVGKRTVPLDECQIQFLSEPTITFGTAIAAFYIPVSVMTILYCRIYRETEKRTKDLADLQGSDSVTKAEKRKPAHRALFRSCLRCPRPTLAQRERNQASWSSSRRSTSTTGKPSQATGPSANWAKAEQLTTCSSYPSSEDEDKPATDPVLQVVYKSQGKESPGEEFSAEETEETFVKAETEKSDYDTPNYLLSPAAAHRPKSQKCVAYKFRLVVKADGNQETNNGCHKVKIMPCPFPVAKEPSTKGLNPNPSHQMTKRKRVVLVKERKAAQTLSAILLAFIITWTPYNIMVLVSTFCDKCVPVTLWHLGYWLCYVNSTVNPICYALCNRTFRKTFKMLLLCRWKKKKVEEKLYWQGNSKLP
#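 Assay system: CHO-K1 hM5 cells / Incubation: Fluo-8 loading 80 min at 37 °C plus 30 min room temperature / Technique: Fluo-8 calcium dye fluorescence, kinetic read / Repeats: single replicate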
# CHO-K1 Ca PAM: M1 PAM counterscreen hit in parental CHO-K1 cells; ATP EC20, Fluo-8 calcium fluorescence; 0% at ATP EC20, 100% at ATP max; activation, % at 3 µM; 360,000 tested, 0.02% active; AID 602247;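 active = activation above the run cutoff, the mean activation of all test compounds plus 3 SD, cut at about 40% in these data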;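 note: peak over basal fluorescence ratio in a 140 s read after ATP addition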
# CHRM5 antagonist: antagonists of human muscarinic M5 receptor (CHRM5); P08912; CHO-hM5 cells, Fluo-8 calcium fluorescence, ACh EC80; inhibition, % at 3 µM; 360,000 tested, 0.59% active;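 active = inhibition above a per-plate cutoff, the mean of that plate's test compounds plus 3 SD, cut at about 27% in these data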;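 note: 0% = acetylcholine EC80 with DMSO and 100% = DMSO without agonist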
# M5 ag: CHRM5 agonism in calcium assay; 360,000 tested, 0.19% active; activation, % at 3 µM; AID 624037; CHO-K1 hM5 cells, Fluo-8 calcium fluorescence; 0% DMSO wells, 100% maximal acetylcholine response;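 active = activation above the run's mean over test compounds plus 3 SD, cut at about 23% in these data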;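 note: signal is peak over basal fluorescence ratio across the kinetic read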
# CHO-K1 Ca antag: M1 antagonist counterscreen hit in parental CHO-K1 cells | ATP-induced calcium, Fluo-8 fluorescence | inhibition, % at 3 µM | 360,000 tested, 0.6% active;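 active = inhibition above a per-plate cutoff, the plate's mean sample inhibition plus 3 SD, cut at about 24% in these data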;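 note: 0% = DMSO plus EC80 ATP and 100% = DMSO alone without ATP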
# M1 ag parental: M1 agonist counterscreen hit in parental CHO-K1 cells. Fluo-8 calcium fluorescence; scaled to maximal ATP response, vehicle zero. activation, % at 3 µM. 360,000 tested, 0.48% active; in the data active = activation above about 15%;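 note: untransfected CHO-K1 host cells lacking M1 receptor as counterscreen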
# The depositor's hits bear a star. Most compounds without a hit are left out; they make up all but 1.7% or so of the library.
SMILES,CHRM5 PAM,CHO-K1 Ca PAM,CHRM5 antagonist,M5 ag,CHO-K1 Ca antag,M1 ag parental
Cc1ccc(S(=O)(=O)NC(CC(C)C)C(=O)Oc2ccc3c4c(c(=O)oc3c2)CCC4)cc1 (stereo unspecified),-15,-12,25,-1,25*,3
CCCOc1ccc(Cn2cnc3ccccc32)cc1,-6,4,15,2,25*,3
S=C(NCCC(c1ccccc1)c1ccccc1)Nc1ccc(Cl)cc1,-14,13,33*,1,12,11
CCCCCCCCCC[n+]1cccc2c3ccccc3ccc21,-30,-3,46*,-9,40*,18*
COc1ccc(NC(=O)C2CCN(S(=O)(=O)c3ccc(OC)c(OC)c3)CC2)c(OC)c1,1,-8,-8,1,26*,0
COC(=O)C1(c2ccccc2)NC(c2cccs2)C2C(=O)N(C)C(=O)C21 (stereo unspecified),0,9,-4,-5,-9,0
COc1cc(OC)cc(-c2cc3nc(C)c(CCC(=O)O)c(C)n3n2)c1,-5,-10,3,0,39*,0
COc1ccc(NC(=O)C2CCN(S(C)(=O)=O)CC2)c(OC)c1,-4,2,-1,0,5,5
O=c1[nH]c(=S)[nH]c2c1[C@H](CCc1cccc(Cl)c1)O[C@H](C1CCCC1)C2,8,41*,-7,11,-31,2
COC(=O)c1ccccc1NC(=O)CSc1nnc(-c2cccc(NC(C)=O)c2)n1C,0,16,0,-2,-8,0
CC(C)(C)OC(=O)N1CCC(NC(=O)c2[nH]cnc2C(=O)Nc2ccon2)CC1,1,17,3,-2,-14,2
CN(C)CCNc1nc(-c2ccccc2)nnc1C(F)(F)F,5,2,-6,-1,46*,6
CC(=O)c1c(C)[nH]c(C(=O)Nc2cccc(C#N)c2)c1C,-4,-6,0,5,-10,8
Nc1ccc(-c2c3ccc(=O)cc-3oc3cc(O)ccc23)c(C(=O)O)c1,-44,-14,42*,270*,29*,108*
OCCN1CCN(CC/C=C2/c3ccccc3Sc3ccc(C(F)(F)F)cc32)CC1,-6,17,9,1,-5,3
O=C1/C(=C\c2cc(Cl)c(O)c(Cl)c2)SC(=S)N1Cc1ccccc1,-2,-9,14,8,22,16*
O=C1C(SCCO)=C(SCCO)C(=O)c2ccccc21,-2,14,38*,17,23,6
COC(=O)c1cc(S(=O)(=O)N2CCC(c3ccccc3)C2)c[nH]1 (stereo unspecified),-2,-4,-1,4,3,8
Cc1cccc(Nc2nc3c(c(=O)n(C)c(=O)n3C)n2CC(O)CO)c1 (stereo unspecified),-3,-7,-1,0,25*,0
O=C(N/N=C/c1cccc(OC(=O)c2ccccc2Cl)c1)c1cccnc1,-3,-3,-2,-2,8,4
CCC1CCCCN1CCCNC(=O)CN1C(=O)CSc2ccc(S(=O)(=O)N3CCC(C)CC3)cc21 (stereo unspecified),-3,-4,10,-8,-7,0
COCCOC(=O)c1[nH]c2c(c1C)C(=O)CC(c1ccc(OC)c(OC)c1)C2 (stereo unspecified),-13,-1,11,5,22,1
CC(C)(C)CN1CCC(Oc2cccc(C(=O)NCCCOc3cccnc3)c2)CC1,-11,-32,38*,-8,24*,0
CCOC(=O)/C(C#N)=C/C=C1\C=Cc2ccccc2N1CC,-8,8,1,2,-11,3
O=C(Nc1cccc(S(=O)(=O)Nc2ccc(Cl)cc2)c1)c1ccc(Cl)nc1,-20,-2,35*,5,28*,14
SMILES,CHRM5 PAM,CHO-K1 Ca PAM,CHRM5 antagonist,M5 ag,CHO-K1 Ca antag,M1 ag parental
CCc1[nH]nc(C(=O)N2CCCC(C(=O)c3cccc(C(F)(F)F)c3)C2)c1C (stereo unspecified),-12,5,0,7,-11,15*
CC(=O)N1CCN(CCN=CC2=C(O)CC(c3ccco3)CC2=O)CC1 (stereo unspecified),2,-9,7,-4,16,0
COc1cc(/C=C(/NC(=O)c2ccccc2)C(=O)N2CCOCC2)c([N+](=O)[O-])cc1OC,-6,-7,29*,-2,8,0
COc1ccccc1N1CCN(C(=O)c2oc3ccccc3c2C)CC1,-6,0,5,1,-13,5
O=C1/C(=C/c2ccccc2)CCC1C1CCCC1 (stereo unspecified),-4,-8,-3,0,9,0
O=C(Nc1ccc(O)cc1)c1ccccc1OCc1ccccc1,-9,12,14,-2,-3,16*
Cc1ccc(S(=O)(=O)N2[C@@H](c3ccc(C(C)(C)C)cc3)C(C(=O)O)=CC[C@H]2c2cccs2)cc1,-6,-12,3,0,34*,0
CCN1CCN(c2ccc(S(=O)(=O)N3CCCCC3)cc2NC(=O)COc2ccc(Cl)cc2)CC1,-3,11,3,-6,-6,0
Cc1ccc(/C=N/NC(=O)CSc2nnc(-c3ccccc3)n2-c2ccc(Cl)cc2)o1,-3,11,-1,1,-2,1
Cc1ccc(CONC(=O)c2cccc([N+](=O)[O-])c2)cc1,5,-9,0,1,-10,0
CCOC(=O)c1cnc2c(-c3ccc(Cl)cc3)c(C)nn2c1N,4,7,-4,-1,2,0
COC(=O)c1cc(Sc2cccc(Cl)c2Cl)ccn1,21*,-8,5,0,-5,0
Fc1ccccc1CN1CCCN(C(=S)Nc2cccc(Cl)c2)C1,-27,-9,29*,3,19,8
COc1ccc(CCNC(=O)c2cc3cc(F)ccc3nc2C)cc1OC,5,12,3,8,-4,16*
CN(C)C(C)(C)/C=C/C(O)(c1ccccc1)c1ccccc1,-30,-1,63*,-20,-9,3
Cc1ccc(Nc2ccc(-n3ccnc3)nn2)cc1C,-1,3,0,1,-7,0
CC1(C)CC(C)(c2ccc(O)cc2O)N(c2cccc(Cl)c2)C(=S)N1 (stereo unspecified),-16,20,-9,-11,-20,0
CC(C)c1ccc(NC(=O)CSc2nc(=O)[nH]c3c2CCCC3)cc1,3,-27,-5,45*,-1,0
Cc1ccc(S(=O)Cc2ccc(C(=O)N3CCN(C(=O)c4ccco4)CC3)o2)cc1 (stereo unspecified),-4,-15,2,-5,-4,1
COc1cccc(N2CCN(C(=O)CC(C)(C)CC3=NS(=O)(=O)c4ccccc4N3)CC2)c1,-18,-13,27*,2,2,14
Cc1cc2ccccc2nc1SCC(=O)N1CCCC1,-5,7,19,-3,-4,0
CCOC(=O)c1cc(CC)sc1NC(=O)c1cc(OC)c(OC)c(OC)c1,3,-10,3,0,32*,0
